ChEMBL document CHEMBL5724801, “EUbOPEN Chemogenomics Library - Multiplex” (2024)
Values joined by “and” are separate entries in the source; they are usually repeats but may differ in a detail not shown here. Equal entries are not always repeated.

Test system: U2OS
Test: Multiplex assay against U2OS
Format: toxicity, cell-based
Settings: human
Procedure, shortened: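 With compound added, live cells were imaged on a CQ1 microscope at 37°C and 5% CO2; staining with Hoechst33342, BioTracker Green Microtubule Cytoskeleton Dye, MitoTracker Red and Annexin V Alexa Fluor 680 had been done at seeding. The CellPathfinder machine-learning gating scheme split cells into Hoechst high-intensity objects or normal cells, normal cells into healthy, pyknosed or fragmented nuclei, and pyknosed cells into mitotic or apoptotic. The tubulin, mitochondrial-mass and membrane-permeability phenotypes are per cents of healthy-nucleus cells.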

[1] = 12 h, 1 µM, compound concentration 1 uM
[2] = 12 h, 10 µM, compound concentration 10 uM
[3] = 24 h, 1 µM, compound concentration 1 uM
[4] = 24 h, 10 µM, compound concentration 10 uM
[5] = 48 h, 1 µM, compound concentration 1 uM
[6] = 48 h, 10 µM, compound concentration 10 uM

With `Cl.Clc1cc2cc(c1)-c1cnn3ccc(nc13)NCCOCCO2` the “Population Fragmented Nuclei (%)” value [1] was 3.05% and 2.1%, the “Population Healthy Nuclei (%)” value [1] was 88.09% and 86.01% and the “Population Hoechst High Intensity Objects (%)” value [1] was 0%. For the same molecule, the “Population Membrane Permeable-Phenotype (%)” value [1] was 0.94% and 0.81%, the “Population Mitochondria Different-Phenotype (%)” value [1] was 0% and 8.94% and the “Population Mitotic Cells (%)” value [1] was 56.25% and 94.12%. The “Population Normal (%)” value [1] was 100%, the “Population Pyknosed Nuclei (%)” value [1] was 8.86% and 11.89% and the “Population Tubulin-Different-Phenotype (%)” value [1] was 0.94% and 0%. The “Total Cell Count” value [1] was 361 and 143, the “Population Apoptotic (%)” value [2] was 35.21% and 35.71% and the “Population Fragmented Nuclei (%)” value [2] was 3.56% and 1.13%. For the same molecule, the “Population Healthy Nuclei (%)” value [2] was 82.38% and 83.05%, the “Population Hoechst High Intensity Objects (%)” value [2] was 0% and the “Population Membrane Permeable-Phenotype (%)” value [2] was 0.96% and 3.4%. For the same molecule, the “Population Mitotic Cells (%)” value [2] was 64.79% and 64.29%, the “Population Normal (%)” value [2] was 100% and the “Population Pyknosed Nuclei (%)” value [2] was 14.06% and 15.82%. For the same molecule, the “Population Tubulin-Different-Phenotype (%)” value [2] was 2.16% and 1.36%, the “Total Cell Count” value [2] was 505 and 177 and the “Population Apoptotic (%)” value [3] was 43.75% and 57.89%. The “Population Fragmented Nuclei (%)” value [3] was 2.2% and 1.09%, the “Population Healthy Nuclei (%)” value [3] was 88.2% and 88.52% and the “Population Hoechst High Intensity Objects (%)” value [3] was 0%. The “Population Membrane Permeable-Phenotype (%)” value [3] was 0.68% and 3.09%, the “Population Mitochondria Different-Phenotype (%)” value [3] was 0% and 5.56% and the “Population Mitotic Cells (%)” value [3] was 56.25% and 42.11%. For the same molecule, the “Population Normal (%)” value [3] was 100%, the “Population Pyknosed Nuclei (%)” value [3] was 9.6% and 10.38% and the “Population Tubulin-Different-Phenotype (%)” value [3] was 0.45% and 0%. For the same molecule, the “Total Cell Count” value [3] was 500 and 183, the “Population Apoptotic (%)” value [4] was 55.41% and 45% and the “Population Fragmented Nuclei (%)” value [4] was 1.48% and 2.62%. For the same molecule, the “Population Healthy Nuclei (%)” value [4] was 86.37% and 79.91%, the “Population Hoechst High Intensity Objects (%)” value [4] was 0.16% and 0% and the “Population Membrane Permeable-Phenotype (%)” value [4] was 0.19% and 2.73%. The “Population Mitochondria Different-Phenotype (%)” value [4] was 0% and 4.37%, the “Population Mitotic Cells (%)” value [4] was 44.59% and 55% and the “Population Normal (%)” value [4] was 99.84% and 100%. For the same molecule, the “Population Pyknosed Nuclei (%)” value [4] was 12.15% and 17.47%, the “Population Tubulin-Different-Phenotype (%)” value [4] was 1.33% and 2.73% and the “Total Cell Count” value [4] was 610 and 229. For the same molecule, the “Population Apoptotic (%)” value [5] was 47.73% and 42.42%, the “Population Fragmented Nuclei (%)” value [5] was 3.1% and 2.92% and the “Population Healthy Nuclei (%)” value [5] was 87.5% and 86.36%. The “Population Hoechst High Intensity Objects (%)” value [5] was 0%, the “Population Membrane Permeable-Phenotype (%)” value [5] was 0.98% and 3.01% and the “Population Mitochondria Different-Phenotype (%)” value [5] was 0% and 3.01%. For the same molecule, the “Population Mitotic Cells (%)” value [5] was 52.27% and 57.58%, the “Population Normal (%)” value [5] was 100% and the “Population Pyknosed Nuclei (%)” value [5] was 9.4% and 10.71%. The “Population Tubulin-Different-Phenotype (%)” value [5] was 0.85% and 1.5%, the “Population Apoptotic (%)” value [6] was 53.64% and 54.72% and the “Population Fragmented Nuclei (%)” value [6] was 3.97% and 2.37%. For the same molecule, the “Population Healthy Nuclei (%)” value [6] was 81.76% and 83.68%, the “Population Hoechst High Intensity Objects (%)” value [6] was 0.19% and 0% and the “Population Membrane Permeable-Phenotype (%)” value [6] was 1.39% and 4.4%. For the same molecule, the “Population Mitochondria Different-Phenotype (%)” value [6] was 0.46% and 3.77%, the “Population Mitotic Cells (%)” value [6] was 46.36% and 45.28% and the “Population Normal (%)” value [6] was 99.81% and 100%. The “Population Pyknosed Nuclei (%)” value [6] was 14.27% and 13.95%, the “Population Tubulin-Different-Phenotype (%)” value [6] was 2.43% and 3.46% and the “Total Cell Count” value [6] was 1060 and 380.
For `CCC(=O)OCC(=O)[C@@]1(OC(=O)CC)[C@@H](C)C[C@H]2[C@@H]3CCC4=CC(=O)C=C[C@]4(C)[C@@]3(Cl)[C@@H](O)C[C@@]21C` [BECLOMETHASONE DIPROPIONATE], the “Population Apoptotic (%)” value [1] was 84% and 71%, the “Population Fragmented Nuclei (%)” value [1] was 23% and 18% and the “Population Healthy Nuclei (%)” value [1] was 64% and 75%. The “Population Hoechst High Intensity Objects (%)” value [1] was 1% and 0%, the “Population Membrane Permeable-Phenotype (%)” value [1] was 11% and 13% and the “Population Mitochondria Different-Phenotype (%)” value [1] was 4% and 8%. For the same molecule, the “Population Mitotic Cells (%)” value [1] was 15% and 28%, the “Population Normal (%)” value [1] was 98% and 99% and the “Population Pyknosed Nuclei (%)” value [1] was 12% and 6%. The “Population Tubulin-Different-Phenotype (%)” value [1] was 6% and 4%, the “Total Cell Count” value [1] was 160 and 111 and the “Population Apoptotic (%)” value [2] was 65% and 68%. The “Population Healthy Nuclei (%)” value [2] was 40% and 69%, the “Population Hoechst High Intensity Objects (%)” value [2] was 4% and the “Population Membrane Permeable-Phenotype (%)” value [2] was 67% and 48%. The “Population Mitochondria Different-Phenotype (%)” value [2] was 73% and 97%, the “Population Mitotic Cells (%)” value [2] was 34% and 31% and the “Population Normal (%)” value [2] was 95%. For the same molecule, the “Population Pyknosed Nuclei (%)” value [2] was 17% and 18%, the “Population Tubulin-Different-Phenotype (%)” value [2] was 80% and 97% and the “Total Cell Count” value [2] was 176 and 109. For the same molecule, the “Population Apoptotic (%)” value [3] was 78% and 87%, the “Population Fragmented Nuclei (%)” value [3] was 21% and 15% and the “Population Healthy Nuclei (%)” value [3] was 67% and 71%. The “Population Hoechst High Intensity Objects (%)” value [3] was 2% and 0%, the “Population Membrane Permeable-Phenotype (%)” value [3] was 2% and 6% and the “Population Mitochondria Different-Phenotype (%)” value [3] was 4% and 5%. The “Population Mitotic Cells (%)” value [3] was 21% and 12%, the “Population Normal (%)” value [3] was 97% and 99% and the “Population Pyknosed Nuclei (%)” value [3] was 10% and 13%. The “Population Tubulin-Different-Phenotype (%)” value [3] was 1% and 3%, the “Total Cell Count” value [3] was 217 and 123 and the “Population Apoptotic (%)” value [4] was 74% and 64%. For the same molecule, the “Population Fragmented Nuclei (%)” value [4] was 35% and 12%, the “Population Healthy Nuclei (%)” value [4] was 45% and 69% and the “Population Hoechst High Intensity Objects (%)” value [4] was 3% and 9%. For the same molecule, the “Population Membrane Permeable-Phenotype (%)” value [4] was 40% and 43%, the “Population Mitochondria Different-Phenotype (%)” value [4] was 72% and 86% and the “Population Mitotic Cells (%)” value [4] was 25% and 35%. The “Population Normal (%)” value [4] was 96% and 90%, the “Population Pyknosed Nuclei (%)” value [4] was 18% and 17% and the “Population Tubulin-Different-Phenotype (%)” value [4] was 66% and 76%. The “Total Cell Count” value [4] was 174 and 106, the “Population Apoptotic (%)” value [5] was 91% and 85% and the “Population Fragmented Nuclei (%)” value [5] was 22% and 10%. For the same molecule, the “Population Healthy Nuclei (%)” value [5] was 68% and 75%, the “Population Hoechst High Intensity Objects (%)” value [5] was 2% and the “Population Membrane Permeable-Phenotype (%)” value [5] was 5% and 8%. The “Population Mitochondria Different-Phenotype (%)” value [5] was 2% and 5%, the “Population Mitotic Cells (%)” value [5] was 8% and 14% and the “Population Normal (%)” value [5] was 97%. For the same molecule, the “Population Pyknosed Nuclei (%)” value [5] was 9% and 14%, the “Population Tubulin-Different-Phenotype (%)” value [5] was 2% and 3% and the “Total Cell Count” value [5] was 268 and 152. The “Population Apoptotic (%)” value [6] was 80% and 70%, the “Population Fragmented Nuclei (%)” value [6] was 36% and 21% and the “Population Healthy Nuclei (%)” value [6] was 47% and 65%. For the same molecule, the “Population Hoechst High Intensity Objects (%)” value [6] was 4% and 6%, the “Population Membrane Permeable-Phenotype (%)” value [6] was 20% and 16% and the “Population Mitochondria Different-Phenotype (%)” value [6] was 26% and 36%. For the same molecule, the “Population Mitotic Cells (%)” value [6] was 20% and 29%, the “Population Normal (%)” value [6] was 95% and 93% and the “Population Pyknosed Nuclei (%)” value [6] was 15% and 13%. For the same molecule, the “Population Tubulin-Different-Phenotype (%)” value [6] was 14% and 10% and the “Total Cell Count” value [6] was 199 and 131.
